Experimental data from publication PMC7115694 (European Journal of Medicinal Chemistry, 2010).

B1: UDA (protein, UniProt P11218 24-372, looked up)
Lectin/endochitinase 1: QRCGSQGGGGTCPALWCCSIWGWCGDSEPYCGRTCENKCWSGERSDHRCGAAVGNPPCGQDRCCSVHGWCGGGNDYCSGSKCQYRCSSSVRGPRVALSGNSTANSIGNVVVTEPLFDQMFSHRKDCPSQGFYSYHSFLVAAESFPAFGTIGDVATRKREVAAFLAHISQATSGERSDVENPHAWGLCHINTTTVTENDFCTSSDWPCAAGKKYSPRGPIQLTHNFNYGLAGQAIGEDLIQNPDLVEKDPIISFKTALWFWMSQHDNKPSCHDIVLNANSAANRIPNKGVIGNIISRAFGHDDFAVRSSSIGFYKRYCDMLGVSYGHDLKYWFDNTPSSEFQRIQMRVAA

Assays:
Format in all cases: cell-based
Reovirus-1 = assay: organism not typed; conditions: Vero, read-out: EC50 Reovirus-1
Sindbis virus = assay: microbe, parasite or virus in culture; conditions: Vero, read-out: EC50 Sindbis virus
Punta Toro virus = assay: microbe, parasite or virus in culture; conditions: Vero, read-out: EC50 Punta Toro virus
Vero cells = assay: Cytotoxicity in uninfected cell cultures; conditions: cell morphology
Summary of the method: (§1)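 Uninfected cell cultures are exposed to serial dilutions of test compound in parallel with the virus cytopathicity assays. Cells are examined microscopically. Minimum cytotoxic concentration is the lowest concentration causing a microscopically detectable alteration of normal cell morphology.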

HeLa cells = assay: Cytotoxicity in uninfected cell cultures; conditions: cell morphology
Summary of the method: as §1

Para-influenza-3 virus = assay: organism not typed; conditions: Vero, read-out: EC50 Para-influenza-3 virus
Coxsackie virus B4 = assay: microbe, parasite or virus in culture; conditions: Enterovirus B, B4, HeLa, read-out: EC50 Coxsackie virus B4 visual CPE score
[1] = system: Vesicular stomatitis virus; assay: microbe, parasite or virus in culture; conditions: HEL, read-out: EC50 Vesicular stomatitis virus
Vaccinia virus = assay: microbe, parasite or virus in culture; conditions: Orthopoxvirus vaccinia, HEL, read-out: EC50 Vaccinia virus
[2] = system: Herpes simplex virus-1 (KOS); assay: microbe, parasite or virus in culture; conditions: Human alphaherpesvirus 1, HEL, read-out: EC50 Herpes simplex virus-1 (KOS)
[3] = system: Herpes simplex virus-2 (G); assay: microbe, parasite or virus in culture; conditions: Human alphaherpesvirus 2, HEL, read-out: EC50 Herpes simplex virus-2 (G)
Aspergillus niger = assay: MIC by tube dilution method; conditions: observed, A. niger, 25 °C 7 d
Bacillus subtilis = assay: MIC by tube dilution method; conditions: observed, B. subtilis, 37 °C 24 h
Summary of the method: (§2)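 Test compound is diluted in double strength nutrient broth (I.P.) by tube dilution, with ciprofloxacin as reference. Samples incubated at 37 °C for 24 h. MIC is the lowest concentration inhibiting microbial growth, transformed into pMIC for analysis.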

S. aureus = assay: Minimum bactericidal concentration; conditions: static when MBC 3-fold higher than MIC
C. albicans and A. niger = assay: Average antifungal activity; conditions: average antifungal activity (pMICca + pMICan)/2
HEL cells = assay: Cytotoxicity in uninfected cell cultures; conditions: microscopically detectable alteration of cell morphology
Summary of the method: as §1

Candida albicans = assay: MIC by tube dilution method; conditions: observed, C. albicans, 37 °C 48 h
[4] = system: S. aureus, B. subtilis, E. coli, C. albicans and A. niger; assay: Average antimicrobial activity; conditions: mean of five pMIC values
[5] = system: S. aureus, B. subtilis and E. coli; assay: Average antibacterial activity; conditions: average antibacterial activity (pMICsa + pMICbs + pMICec)/3
Escherichia coli = assay: MIC by tube dilution method; conditions: observed, E. coli, 37 °C 24 h
Summary of the method: as §2

Feline Herpes virus = assay: organism not typed; conditions: for EC50: CRFK, read-out: EC50 Feline Corona Virus
Staphylococcus aureus = assay: MIC by tube dilution method; conditions: observed, S. aureus, 37 °C 24 h
B. subtilis = assay: Minimum bactericidal concentration; conditions: static when MBC 3-fold higher than MIC
[6] = system: Feline Corona virus (FIPV); conditions: CRFK cell cultures, MTS assay

Molecule | EC50 (Reovirus-1) | Minimum cytotoxic concentration (Vero cells) | Cytotoxicity Minimum cytotoxic concentration (HeLa cells) | EC50 (Para-influenza-3 virus) | EC50 [1] [µM] | EC50 (Vaccinia virus) [µM] | pMICan (Aspergillus niger) | pMICbs (Bacillus subtilis) | pMICaf (C. albicans and A. niger) | Minimum cytotoxic concentration (HEL cells) | pMICca (Candida albicans) | pMICam [4] | pMICab [5] | pMICec (Escherichia coli) | EC50 (Feline Herpes virus) [µg/mL] | pMICsa (Staphylococcus aureus) | other results
Nc1ncnc2c1ncn2C[C@H](O)CO [(S)-DHPA] | > 250 µM | >250 µM | >250 µM | > 250 µM | – | – | – | – | – | – | – | – | – | – | – | – | EC50 (Sindbis virus): > 250 µM; EC50 (Punta Toro virus): > 250 µM; EC50 (Coxsackie virus B4): > 250 µM
O=c1[nH]c(=O)n([C@H]2C[C@H](O)[C@@H](CO)O2)cc1/C=C/Br [Brivudin] | – | – | – | – | > 250 | 112 | – | – | – | – | – | – | – | – | – | – | –
Nc1ccn(C[C@@H](CO)OCP(=O)(O)O)c(=O)n1 [Cidofovir] | – | – | – | – | > 250 | > 250 | – | – | – | – | – | – | – | – | – | – | EC50 [2]: 0.4 µM; EC50 [3]: 0.2 µM
Cc1ccccc1C(=O)n1c(-c2ccc(S(=O)(=O)O)cc2)nc2ccccc21 [Compound 10] | > 100 µg/mL | >100 µg/mL | >100 µg/mL | > 100 µg/mL | – | – | 1.20 | 2.10 | 1.35 | >100 µg/mL | 1.50 | 1.80 | 2.10 | 2.10 | > 100 | 2.10 | bacteriostatic/bactericidal action against S. aureus (S. aureus): active bacteriocidal agents
Cc1ccc(C(=O)n2c(-c3ccc(S(=O)(=O)O)cc3)nc3ccccc32)cc1 [Compound 11] | > 100 µg/mL | >100 µg/mL | >100 µg/mL | > 100 µg/mL | – | – | 0.89 | 1.95 | 1.20 | >100 µg/mL | 1.50 | 1.71 | 2.05 | 2.10 | > 100 | 2.10 | bacteriostatic/bactericidal action against B. subtilis (B. subtilis): active bacteriocidal agents
CCCCC(=O)n1c(-c2ccc(S(=O)(=O)O)cc2)nc2ccccc21 [Compound 17] | > 100 µg/mL | >100 µg/mL | >100 µg/mL | > 100 µg/mL | – | – | 1.16 | 1.76 | 1.31 | >100 µg/mL | 1.46 | 1.58 | 1.76 | 1.76 | > 100 | 1.76 | bacteriostatic/bactericidal action against S. aureus (S. aureus): active bacteriocidal agents; bacteriostatic/bactericidal action against B. subtilis (B. subtilis): active bacteriocidal agents
CCCCCCCCCCCCCCCC(=O)n1c(-c2ccc(S(=O)(=O)O)cc2)nc2ccccc21 [Compound 19] | > 100 µg/mL | >100 µg/mL | >100 µg/mL | > 100 µg/mL | – | – | 1.61 | 2.23 | 1.61 | >100 µg/mL | 1.61 | 1.86 | 2.02 | 1.61 | > 100 | 2.23 | –
Cc1ccc(S(=O)(=O)n2c(-c3ccc(S(=O)(=O)O)cc3)nc3ccccc32)cc1 [Compound 20] | > 100 µg/mL | >100 µg/mL | >100 µg/mL | > 100 µg/mL | – | – | 1.23 | 1.84 | 1.39 | >100 µg/mL | 1.54 | 1.60 | 1.74 | 1.54 | > 100 | 1.84 | EC50 (Sindbis virus): > 100 µg/mL
Nc1nc(O)c2ncn(COC(CO)CO)c2n1 [Ganciclovir] | – | – | – | – | > 100 | > 100 | – | – | – | >100 µM | – | – | – | – | – | – | EC50 [2]: 0.03 µM; EC50 [3]: 0.03 µM
NC(=O)c1ncn([C@@H]2O[C@H](CO)[C@@H](O)[C@H]2O)n1 [Ribavirin] | – | >250 µM | >250 µM | 95 µM | > 250 | 10 | – | – | – | >250 µM | – | – | – | – | – | – | EC50 [2]: 1 µM; EC50 (Sindbis virus): > 250 µM; EC50 [3]: 2 µM
B1 | – | – | – | – | – | – | – | – | – | – | – | – | – | – | – | – | EC50 Feline Corona Virus (Feline Herpes virus; CRFK cell cultures, MTS assay): 0.4 µg/mL; EC50 Feline Herpes Virus (FIPV) [6]: 1.5 µg/mL
